Source: article PMC4738094 (Bioorganic & medicinal chemistry, 2015)
Entries after “also recorded” stand apart in the source; their conditions may differ.

Test system: Neuro-2A neuroblastoma cells
Experiment: MTT cell viability assay under Aβ-induced cytotoxicity
Assay type: cell-based, Murine
Details: Neuro-2A cells exposed to Aβ
Method in brief: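 Neuro-2A cells grown in DMEM with 10% FBS and penicillin-streptomycin at 37°C, 5% CO2. Cells briefly trypsinised, seeded at 2,000–4,000 cells/mL, and rested 6 h. Aβ25–35 (from 833 µM solution), test compound (from 250 µM solution) and MTT were added together for 6 h. Extraction buffer (acetic acid/SDS in DMF/water, pH 4.7) was then added, with 6 h shaking in the dark at 37°C. A570 was expressed relative to an Aβ-free control.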

| Structure (SMILES) | protection of cells against Aβ/ROS-induced stress (in words) |
| --- | --- |
| O=C(/C=C/c1ccc(O)c(O)c1)c1ccc(O)cc1 [Compound 9, (E)-3-(3,4-dihydroxyphenyl)-1-(4-hydroxyphenyl)prop-2-en-1-one] | increased cell viability at a modest but noticeable level |
| O=C(/C=C/c1cccc(O)c1O)c1ccc(O)c(O)c1 [Compound 16, (E)-3-(2,3-dihydroxyphenyl)-1-(3,4-dihydroxyphenyl)prop-2-en-1-one] | increased cell viability at a modest but noticeable level |
| O=C(/C=C/c1ccc(O)c(O)c1)c1cc(O)cc(O)c1 [Compound 14, (E)-3-(3,4-dihydroxyphenyl)-1-(3,5-dihydroxyphenyl)prop-2-en-1-one] | increased cell viability at a modest but noticeable level |
| O=C(/C=C/c1ccc(O)c(O)c1)c1ccc(O)c(O)c1O [Compound 18, (E)-3-(3,4-dihydroxyphenyl)-1-(2,3,4-trihydroxyphenyl)prop-2-en-1-one] | best level of protection |
| O=C(/C=C/c1ccc(O)c(O)c1)c1cccc(O)c1 [Compound 8, (E)-3-(3,4-dihydroxyphenyl)-1-(3-hydroxyphenyl)prop-2-en-1-one] | only modest protection |
| O=C(/C=C/c1ccc(O)c(O)c1)c1ccc(O)cc1O [Compound 15, (E)-1-(2,4-dihydroxyphenyl)-3-(3,4-dihydroxyphenyl)prop-2-en-1-one] | best level of protection |
| O=C(/C=C/c1ccc(O)c(O)c1)c1c(O)cccc1O [Compound 11, (E)-1-(2,6-dihydroxyphenyl)-3-(3,4-dihydroxyphenyl)prop-2-en-1-one] | increased cell viability at a modest but noticeable level |
| O=C(/C=C/c1ccc(O)c(O)c1)c1cc(O)ccc1O [Compound 12, (E)-1-(2,5-dihydroxyphenyl)-3-(3,4-dihydroxyphenyl)prop-2-en-1-one] | good rescue properties; also recorded: increased cell viability at a modest but noticeable level |
| O=C(/C=C/c1ccc(O)c(O)c1O)c1ccc(O)c(O)c1 [Compound 19, (E)-1-(3,4-dihydroxyphenyl)-3-(2,3,4-trihydroxyphenyl)prop-2-en-1-one] | increased cell viability at a modest but noticeable level |
| O=C(/C=C/c1cccc(O)c1)c1ccc(O)cc1O [Compound 10, (E)-1-(2,4-dihydroxyphenyl)-3-(3-hydroxyphenyl)prop-2-en-1-one] | poor rescue compound |
| O=C(/C=C/c1ccc(O)c(O)c1)c1ccc(O)c(O)c1 [Compound 13, (E)-1,3-bis(3,4-dihydroxyphenyl)prop-2-en-1-one] | increased cell viability at a modest but noticeable level |
| O=C(/C=C/c1ccc(O)c(O)c1O)c1ccc(O)c(O)c1O [Compound 20, (E)-1,3-bis(2,3,4-trihydroxyphenyl)prop-2-en-1-one] | best level of protection |
| O=C(/C=C/c1cc(O)ccc1O)c1ccc(O)c(O)c1 [Compound 17, (E)-3-(2,5-dihydroxyphenyl)-1-(3,4-dihydroxyphenyl)prop-2-en-1-one] | best level of protection |

Test system: XO
Experiment: not given
Details: read-out: IC50 (XO inhibition); ref [6]; cited from earlier work

| Structure (SMILES) | IC50 |
| --- | --- |
| Oc1ncnc2[nH]ncc12 [Allopurinol] | 0.2 to 50 µM |

Same assay, conditions: ref [16]; cited from earlier work

| Structure (SMILES) | potency (XO inhibition) |
| --- | --- |
| Cc1nc(-c2ccc(OCC(C)C)c(C#N)c2)sc1C(=O)O [febuxostat] | subnanomolar range |

Test system: not given
Experiment: not given
Details: ref [74]; cited from earlier work

| Structure (SMILES) | standard reduction potential |
| --- | --- |
| Oc1ccc(O)cc1 [hydroquinone] | 459 mV |
| Oc1cccc(O)c1 [resorcinol] | 720 mV |
| Oc1ccccc1O [catechol] | 530 mV |
